Source: PubChem
This is one part of a sample in which hits are shown more often than they occur.
T cruzi repl: T. cruzi replication inhibition. T. cruzi beta-gal in NIH3T3, luminescence, 90 h. AID 1885. actives 1.4% (n = 300,000). inhibition, % (concentration not given with the values);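 active = mean inhibition across valid replicates above about 55%, limit read from the data; inconclusive = mean below that limit but half or more replicates reach it; inactive = mean below it, under half of replicates reach it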;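 note: signal also drops with host cell toxicity which is not excluded here; 0% = plate median of DMSO wells and 100% = zero luminescence signal; higher percent means less beta-gal luminescence so fewer parasites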
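Assay system: NIH/3T3 fibroblasts plus reporter T. cruzi. Amount: NIH/3T3 cells, 5,000 per well. Buffer or medium: DMEM, 2% fetal bovine serum. Doses: compound pinned at 50 nL/well, DMSO. Schedule: ≥90 h infection period, 3 h prior cell attachment. Signal: luminescent β-galactosidase signal after 60 min lysis. Read-out: parasite load inhibition, %.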
NALP1 inh: inhibitors of NALP1 inflammasome in yeast | AID 2071 | actives 0.61% (n = 280,000) | inhibition, % at 10 µM | S. cerevisiae NALP1/ASC/caspase-1 growth, X-gal OD620, 72 h; in the data active = inhibition mostly above about 24%, no sharp cut-off; inactive = mostly below about 32%
NALP3 yeast inh: blocks the NALP3 inflammasome reconstituted in yeast; AID 2825; Yeast reconstituted NLRP3/ASC/caspase-1, beta-gal luminescence, 24 h; actives 0.39% (n = 330,000); inhibition, % at 10 µM;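 active = inhibition of 50% or more; inactive = inhibition below 50%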;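 note: plate controls were induced DMSO wells for no effect and uninduced yeast grown without galactose for full effect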
PolyA inh: inhibitors of polyadenylation in S. cerevisiae. actives 0.02% (n = 300,000). AID 1875. S. cerevisiae SKY197-pL101 polyadenylation reporter, beta-gal luminescence; efflux-impaired pdr1/pdr3 knockout yeast; score 100 = 6 SD above DMSO. activity score, % at 12 µM;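 active = lowest replicate activity score at least 50, where 100 means six control SD above control mean; inconclusive = lowest score under 50 but half or more replicates reach 50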;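 note: yeast exposed to compound for 9 h at 30 °C; higher score means more reporter readthrough which indicates perturbed polyadenylation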
L major viab: reduces viability of Leishmania major promastigotes; resazurin fluorescence viability; inhibition, % at 10 µM; actives 9% (n = 200,000); AID 1063; in the data active = inhibition above about 50%;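 note: promastigotes grown with compound for 44 hours at 28 °C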
Calb FLC: affects C. albicans growth with fluconazole; C. albicans CaCi-2 + fluconazole, Alamar Blue growth, 48 h; growth inhibition, % (test concentration not listed); actives 0.57% (n = 300,000);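 active = growth inhibition above about 58% in most replicates, limit read from the data, passing the limit was not always enough; inconclusive = exactly half the replicates above a set limit; inactive = most replicates below a set limit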;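 note: all wells also contain fluconazole at 8 µg/ml as a sub-toxic cotreatment; 0% = median of DMSO wells and 100% = median of geldanamycin control wells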
* = called active by the depositor; ? = inconclusive; / = not tested or not shown.

SMILES	T cruzi repl	NALP1 inh	NALP3 yeast inh	PolyA inh	L major viab	Calb FLC
CC1(C)C/C(=N\NC(=S)Nc2ccccc2F)c2cc(O)ccc2O1	-13.3	-7.9	2.1	-19.1	79.7*	14.7
Cc1ccc(/C=C/c2ccc(=O)n(Cc3ccccc3Cl)n2)cc1	28.3	37.0*	29.9	-23.3	-1.8	22.9
Cc1ccc(N=c2sc(C)c(C)n2C)cc1	-15.0	30.0	10.6	-1.0	1.8	-0.1
COc1ccc(S(=O)(=O)Cc2ccc(C(=O)N3CCN(C4CCCCC4)CC3)o2)cc1	45.5	11.3	-1.2	-29.6	99.4*	-1.2
CC12C(=O)N(Cc3ccco3)C(=O)C1C1c3ccccc3C2c2ccccc21 (configuration not stated)	4.0	-0.4	28.0	6.5	-2.0	3.4
CCOc1ccc(CC(=O)N2N=C(C)CC2(O)C(F)(F)F)cc1 (configuration not stated)	4.0	23.1	-4.3	-23.8	-3.8	3.6
O=S(=O)(c1cnccc1N1CCN(/N=C/c2ccc(Cl)cc2)CC1)N1CCCCC1	41.8	15.1	11.6	-6.4	79.1*	7.5
N#CC1(c2ccccc2)CCC(=O)N1c1ccccc1 (configuration not stated)	-6.1	-3.4	5.0	-9.1	/	-3.1
O=[N+]([O-])c1cc(/C=N/Nc2nc3ccccc3[nH]2)c(O)cc1O	28.6	11.5	/	1.1	99.4*	87.8*
CCCCC(=O)Nc1ncc([N+](=O)[O-])s1	/	-8.6	21.5	-39.6	19.6	83.5*
CC(C)CCNC(=O)Cn1c(=O)oc2cc(S(=O)(=O)N3CCc4ccccc43)ccc21	34.0	-12.8	1.4	19.2	98.8*	-1.8
CCOc1ccc(NC(=O)C(C)NS(=O)(=O)c2ccc(NC(C)=O)cc2)cc1 (configuration not stated)	-9.6	-0.8	11.3	10.3	-1.1	-19.7
COc1ccc(C(=O)C(CN2CCOCC2)c2ccccc2)cc1 (configuration not stated)	29.5	6.3	36.0	-14.8	100.6*	3.4
CC(C)C(=O)N[C@H]1CCC2C3CC=C4C[C@@H](O)CC[C@]4(C)C3CC[C@@]21C (some centres not stated)	/	/	24.9	/	/	/
OCCc1c[nH]c2ccc(OCc3ccccc3)cc12	-7.1	4.8	9.7	1.1	/	17.4
CC1=C(C)CC(C(=O)NC2CCN(C(C)C)CC2)C(C(=O)O)C1 (configuration not stated)	?	32.1	5.3	1.4	/	5.7
CCOC(=O)CCN(Cc1cccs1)S(=O)(=O)c1ccc(Cl)cc1	2.7	13.8	14.6	-11.4	96.8*	0.5
CC1(c2ccccc2)NC(=O)N(CC(=O)N2CCN(S(=O)(=O)c3ccccc3[N+](=O)[O-])CC2)C1=O (configuration not stated)	0.0	-4.2	14.6	5.4	/	2.5
C/C(=N\NC(=O)C1COc2ccccc2O1)c1ccc(N2CCOCC2)cc1 (configuration not stated)	-20.3	3.1	-4.6	2.4	10.7	-22.3
O=c1[nH][nH]c(-c2ccccc2O)c1C(C[N+](=O)[O-])c1ccc(Br)cc1 (configuration not stated)	-5.8	101.6*	32.8	-17.0	100.4*	20.7
CCOC(=O)[C@@H]1[C@H]2COc3ccccc3[C@H]2N2C(=O)N(c3ccc(Cl)cc3)C(=O)[C@]12C	-21.0	-1.9	4.7	-12.4	/	24.5
COc1ccc(CC(=O)Nc2ncc([N+](=O)[O-])s2)cc1OC	62.8*	2.4	-9.0	-16.1	16.1	?
CN(C)c1cccc(C(=O)NNC(=O)C23CC4CC(CC(C4)C2)C3)c1	/	/	3.2	/	/	/
Cc1ccc(S(=O)(=O)N2CCN(S(=O)(=O)c3ccc(C)cc3)C2c2ccccc2)cc1	11.7	34.7	-1.5	-3.8	19.0	-10.5
CC1=NNC(=O)/C1=C\c1cn(-c2ccccc2)nc1-c1ccc(F)cc1	26.5	8.1	/	-33.3	100.4*	18.5
COc1cccc(OCc2cc(C(=O)NCc3cnc4ccccn34)no2)c1	-17.2	-14.5	22.1	23.6	/	9.7
C=CCn1c(SCc2nc3sc4c(c3c(=O)[nH]2)CCCC4)nc2ccccc2c1=O	1.3	22.4	7.2	16.0	84.2*	8.8
COc1cc(OC)cc(C(=O)Nc2ccc(-c3nc4ccccc4o3)cc2)c1	60.3*	18.3	29.8	0.2	29.1	-4.6
